Laboratory results taken from ChEMBL document CHEMBL4706633, “Design, Synthesis, and Biological Evaluation of a Series of Oxazolone Carboxamides as a Novel Class of Acid Ceramidase Inhibitors” (J Med Chem, 2020).
Converted amounts (≈) assume the structure as drawn. The source made the active and inactive calls. The rule behind the calls is not given here.

What was measured:
Acid ceramidase [1] = molecular target: T1, Acid ceramidase (Homo sapiens, UniProt Q13510); assay: Inhibition of human acid ceramidase using Rbm14-12 fluorogenic substrate incubated for 1 hr by fluorescence assay
T1 sequence (Q13510 whole entry): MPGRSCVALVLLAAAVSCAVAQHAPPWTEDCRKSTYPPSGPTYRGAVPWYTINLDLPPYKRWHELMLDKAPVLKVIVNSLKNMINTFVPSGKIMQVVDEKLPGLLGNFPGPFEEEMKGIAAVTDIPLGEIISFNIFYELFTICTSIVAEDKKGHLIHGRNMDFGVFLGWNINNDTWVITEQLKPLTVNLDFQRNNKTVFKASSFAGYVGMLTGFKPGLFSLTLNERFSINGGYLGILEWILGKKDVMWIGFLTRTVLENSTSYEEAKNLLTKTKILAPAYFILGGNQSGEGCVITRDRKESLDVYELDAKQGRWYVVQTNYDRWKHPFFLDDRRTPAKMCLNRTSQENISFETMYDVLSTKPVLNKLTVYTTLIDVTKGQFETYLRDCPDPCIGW

[2] = molecular target: T2, Acid ceramidase (Homo sapiens) (UniProt Q13510); assay: Inhibition of human acid ceramidase at 1 to 10 uM using N-lauroyl ceramide incubated for 1 hr by LC/MS analysis; details: dose 1-10 µM
T2 sequence (whole entry): T1 sequence (Q13510 whole entry)

Acid ceramidase [3] = molecular target: T1, Acid ceramidase; assay: Inhibition of human acid ceramidase
Acid ceramidase [4] = molecular target: T1, Acid ceramidase; assay: Inhibition of acid ceramidase in human SK-OV-3 cell lysates; assay type: subcellular
[5] = molecular target: T2, Acid ceramidase (Homo sapiens); assay: Inhibition of acid ceramidase in human NCI-H460 cells at 25 uM relative to control; assay type: cell-based
[6] = Half life in mouse liver microsomes at 4.6 uM in presence of NADPH by LC/MS-MS analysis; assay type: ADME, Microsome
Procedure, shortened: (§1)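 Kinetic aqueous solubility was measured in PBS, pH 7.4. Metabolic stability was measured as t1/2 in mouse plasma and mouse liver microsomes, with microsomal data also given as % compound remaining at 1 h. Values are means of at least two independent experiments, each in two technical replicates.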

[7] = Stability in mouse liver microsomes at 4.6 uM in presence of NADPH after 60 mins by LC/MS-MS analysis; assay type: ADME, Microsome; details: read-out: Stabilty
Procedure, shortened: as §1

[8] = Half life in mouse plasma at 2 uM by LC/MS-MS analysis; assay type: ADME, cell-free
Procedure, shortened: as §1

[9] = Kinetic solubility in pH 7.4 PBS buffer at 250 uM incubated for 1 hr by UPLC/MS analysis; assay type: physicochemical; details: read-out: Kinetic_solubility
Procedure, shortened: as §1

[10] = Stability in mouse plasma at 2 uM after 120 mins by LC/MS-MS analysis; assay type: ADME, cell-free; details: read-out: Stabilty
[11] = molecular target: T2, Acid ceramidase (Homo sapiens); assay: Inhibition of human acid ceramidase at 10 uM using N-lauroyl ceramide incubated for 1 hr by LC/MS analysis relative to control
[12] = molecular target: T2, Acid ceramidase (Homo sapiens); assay: Inhibition of human acid ceramidase using Rbm14-12 fluorogenic substrate incubated for 1 hr by fluorescence assay
[13] = Half life in pH 7 0.01M PBS buffer at 2 uM by LC/MS-MS analysis; assay type: physicochemical
Acid ceramidase [14] = molecular target: T1, Acid ceramidase; assay: Inhibition of acid ceramidase in human HaCaT cell lysates; assay type: subcellular
Acid ceramidase [15] = molecular target: T1, Acid ceramidase; assay: Inhibition of acid ceramidase in human HL-60 cell lysates; assay type: subcellular
[16] = molecular target: T2, Acid ceramidase (Homo sapiens); assay: Inhibition of human acid ceramidase at 5 uM using N-lauroyl ceramide incubated for 1 hr by LC/MS analysis relative to control
[17] = Half life in mouse plasma; assay type: ADME, cell-free
Procedure, shortened: as §1

[18] = molecular target: T2, Acid ceramidase (Homo sapiens); assay: Irreversible covalent inhibition of human acid ceramidase using N-lauroyl ceramide incubated for 1 hr by LC/MS analysis

O=C(NCCCCc1ccccc1)n1c(-c2ccc(Cl)cc2)coc1=O
IC50 (Acid ceramidase [1]; read-out: IC50): 5 nM

COc1ccc(-c2cn(C(=O)NCCCCc3ccccc3)c(=O)o2)cc1
IC50 (Acid ceramidase [1]; read-out: IC50): 400 nM

O=C(NCCCCc1ccccc1)N1C[C@@H](c2ccccc2)OC1=O
inhibition [2]: inactive

CCCCCCCCCCCCCC(=O)NCC(O)c1ccccc1 (centres undefined)
IC50 (Acid ceramidase [3]): 1290 nM

O=C(NCCCCc1ccccc1)n1cc(-c2ccc(Cl)cc2)oc1=O
IC50 (Acid ceramidase [1]; read-out: IC50): 83 nM

COc1ccc(/C=C/C(=O)c2c(-c3ccccc3)c3ccccc3[nH]c2=O)cc1
IC50 (Acid ceramidase [3]): 28000 nM | IC50 (Acid ceramidase [4]): 28000 nM | inhibition [5]: 44%

O=C(NCCCCc1ccccc1)N1C[C@H](c2ccccc2)OC1=O
inhibition [2]: inactive

COc1ccccc1-c1cn(C(=O)NCCCCc2ccccc2)c(=O)o1
IC50 (Acid ceramidase [1]; read-out: IC50): 177 nM

CN1CCC(c2cc(F)ccc2-c2cn(C(=O)NCCCCc3ccccc3)c(=O)o2)CC1
t1/2 [6]: > 1 h | remaining at 1 h, 4.6 µM [7]: 51% | t1/2 [8]: > 2 h | solubility kinetic at 1 h, 250 µM [9]: 60 µM (≈ 27.1 µg/mL) | remaining at 2 h, 2 µM [10]: 54% | IC50 (Acid ceramidase [1]; read-out: IC50): 337 nM

COc1cccc(-c2cn(C(=O)NCCCCc3ccccc3)c(=O)o2)c1
t1/2 [6]: 0.5 h | t1/2 [8]: > 2 h | solubility kinetic at 1 h, 250 µM [9]: < 1 µM | remaining at 2 h, 2 µM [10]: 64% | IC50 (Acid ceramidase [1]; read-out: IC50): 341 nM

CCC(C)NC(=O)n1cc(-c2ccccc2)oc1=O (racemic)
inhibition [11]: 21%

O=C(OCCCCc1ccccc1)n1cc(-c2ccccc2)oc1=O
inhibition [2]: inactive

CN(CCCCc1ccccc1)C(=O)n1cc(-c2ccccc2)oc1=O
inhibition [2]: inactive

CCCCCCCC/C=C\CCCCCCCC(=O)NCCO [OLEOYLETHANOLAMIDE]
IC50 (Acid ceramidase [3]): 500000 nM

CCCCCNC(=O)n1c(-c2ccccc2)coc1=O
IC50 (Acid ceramidase [1]; read-out: IC50): 25 nM

O=C(CCCCCc1ccccc1)n1cc(-c2ccccc2)oc1=O
inhibition [2]: inactive

CCCCCNC(=O)n1cc(-c2ccccc2)oc1=O
t1/2 [6]: < 0.083 h | t1/2 [8]: > 2 h | solubility kinetic at 1 h, 250 µM [9]: < 1 µM | remaining at 2 h, 2 µM [10]: 60% | IC50 (Acid ceramidase [1]; read-out: IC50): 39 nM

CCCCCCCCCCCCCCC[C@@H](O)[C@H](CO)NC(=O)CBr
IC50 (Acid ceramidase [3]): 52 nM

Cc1oc(=O)n(C(=O)NCCCCc2ccccc2)c1-c1ccccc1
IC50 (Acid ceramidase [1]; read-out: IC50): 42 nM

CC(C)CNC(=O)n1cc(-c2ccc(F)cc2C2CCN(C)CC2)oc1=O
inhibition [11]: 38%

O=C(NCCCCc1ccccc1)n1cc(-c2cnccn2)oc1=O
t1/2 [6]: 1 h | t1/2 [8]: 0.667 h | solubility kinetic at 1 h, 250 µM [9]: < 1 µM | IC50 (Acid ceramidase [1]; read-out: IC50): 32 nM

O=C(NCCCCc1ccccc1)n1cc(-c2ccncc2)oc1=O
t1/2 [6]: > 1 h | remaining at 1 h, 4.6 µM [7]: 75% | t1/2 [8]: 0.5 h | solubility kinetic at 1 h, 250 µM [9]: < 1 µM | IC50 (Acid ceramidase [1]; read-out: IC50): 18 nM

CN1CCC(c2cc(F)ccc2-c2c[nH]c(=O)o2)CC1
inhibition [12]: inactive

CC(C)CNC(=O)n1cc(-c2ccccc2)oc1=O
t1/2 [6]: 0.833 h | t1/2 [8]: > 2 h | solubility kinetic at 1 h, 250 µM [9]: < 1 µM | remaining at 2 h, 2 µM [10]: 70% | IC50 (Acid ceramidase [1]; read-out: IC50): 1700 nM

O=C(NCCCCc1ccccc1)n1c(-c2ccccc2)coc1=O
half-life at 2 µM [13]: 0.167 h

CCOCCNC(=O)n1cc(-c2ccccc2)oc1=O
t1/2 [6]: < 0.083 h | t1/2 [8]: 1.33 h | solubility kinetic at 1 h, 250 µM [9]: 20 µM (≈ 5.53 µg/mL) | IC50 (Acid ceramidase [1]; read-out: IC50): 2040 nM

Cc1c(-c2ccccc2)oc(=O)n1C(=O)NCCCCc1ccccc1
IC50 (Acid ceramidase [1]; read-out: IC50): 69 nM

O=C(NCCCCc1ccccc1)n1cc(-c2nccs2)oc1=O
IC50 (Acid ceramidase [1]; read-out: IC50): 59 nM

O=C(NCCCCc1ccccc1)n1cc(-c2cccnc2)oc1=O
t1/2 [6]: > 1 h | remaining at 1 h, 4.6 µM [7]: 55% | t1/2 [8]: 1 h | solubility kinetic at 1 h, 250 µM [9]: < 1 µM | IC50 (Acid ceramidase [1]; read-out: IC50): 70 nM

CCCCCCNC(=O)n1cc(F)c(=O)n(C(=O)OCC(C)C)c1=O
IC50 (Acid ceramidase [3]): 7.7 nM

CN1CCC(c2cn(C(=O)NCCCCc3ccccc3)c(=O)o2)CC1
IC50 (Acid ceramidase [1]; read-out: IC50): 1400 nM

COc1cc(-c2cn(C(=O)NCCCCc3ccccc3)c(=O)o2)ccc1F
t1/2 [6]: > 1 h | remaining at 1 h, 4.6 µM [7]: 74% | t1/2 [8]: > 2 h | solubility kinetic at 1 h, 250 µM [9]: < 1 µM | remaining at 2 h, 2 µM [10]: 64% | IC50 (Acid ceramidase [1]; read-out: IC50): 80 nM

CN1CCC(c2cccc(-c3cn(C(=O)NCCCCc4ccccc4)c(=O)o3)c2)CC1
t1/2 [6]: 0.5 h | t1/2 [8]: > 2 h | solubility kinetic at 1 h, 250 µM [9]: 70 µM (≈ 30.3 µg/mL) | remaining at 2 h, 2 µM [10]: 73% | IC50 (Acid ceramidase [1]; read-out: IC50): 153 nM

CN1CCC(c2cc(-c3cn(C(=O)NCCCCc4ccccc4)c(=O)o3)ccc2F)CC1
t1/2 [6]: > 1 h | remaining at 1 h, 4.6 µM [7]: 70% | t1/2 [8]: > 2 h | solubility kinetic at 1 h, 250 µM [9]: 30 µM (≈ 13.5 µg/mL) | remaining at 2 h, 2 µM [10]: 80% | IC50 (Acid ceramidase [1]; read-out: IC50): 341 nM

CCCCCCCCCCCCCC(=O)N[C@H](C)[C@@H](O)c1ccccc1
IC50 (Acid ceramidase [14]): 500000 nM | IC50 (Acid ceramidase [15]): > 500000 nM

Cn1nc(-c2cn(C(=O)NCCCCc3ccccc3)c(=O)o2)c2ccccc21
IC50 (Acid ceramidase [1]; read-out: IC50): 92 nM

CCCCCCNC(=O)n1cc(Cl)c(=O)n(C(=O)OCC(C)C)c1=O
IC50 (Acid ceramidase [3]): 12.8 nM

COCCCNC(=O)n1cc(-c2ccccc2)oc1=O
inhibition [11]: 53%

O=C(NCCCCc1ccccc1)n1cc(-c2cnc3ccccc3n2)oc1=O
IC50 (Acid ceramidase [1]; read-out: IC50): 37 nM

CC(C)CNC(=O)n1cc(-c2ccc(F)c(C3CCN(C)CC3)c2)oc1=O
inhibition [11]: 26%

O=C(NCCCCc1ccccc1)n1cc(-c2ccccn2)oc1=O
t1/2 [6]: 0.167 h | t1/2 [8]: 0.667 h | solubility kinetic at 1 h, 250 µM [9]: < 1 µM | IC50 (Acid ceramidase [1]; read-out: IC50): 25 nM

N=C(N)Nc1ccc(CC(=O)Oc2ccc(-c3ccccc3)cc2)cc1
IC50 (Acid ceramidase [3]): 52000 nM

O=C(Nc1ccccc1)n1cc(-c2ccccc2)oc1=O
inhibition [16]: 20%

CCCCCNC(=O)n1cc(-c2ccc(F)c(C3CCN(C)CC3)c2)oc1=O
IC50 (Acid ceramidase [1]; read-out: IC50): 1920 nM

CCCCCCNC(=O)n1nc(C)cc1C(F)(F)F
IC50 (Acid ceramidase [3]): 14 nM | half-life [17]: 9 min

O=C(NCCCCc1ccccc1)n1cc(-c2cscn2)oc1=O
IC50 (Acid ceramidase [1]; read-out: IC50): 44 nM

O=c1[nH]cc(-c2ccccc2)o1
IC50 (Acid ceramidase [1]): Not Active

O=C(NCCCCc1ccccc1)n1cc(-c2ccc(F)cc2)oc1=O
t1/2 [6]: 1 h | t1/2 [8]: 1.5 h | solubility kinetic at 1 h, 250 µM [9]: < 1 µM | IC50 (Acid ceramidase [1]; read-out: IC50): 185 nM

O=C(NCCCCc1ccccc1)n1cc(-c2ccccc2)oc1=O
inhibition [18]: Dose-dependent effect | t1/2 [6]: 0.667 h | t1/2 [8]: < 0.083 h | half-life at 2 µM [13]: > 12 h | solubility kinetic at 1 h, 250 µM [9]: < 1 µM | IC50 (Acid ceramidase [1]; read-out: IC50): 90 nM
